Experimental data as given in ChEMBL document CHEMBL3861986, “Synthesis and Enantiomeric Separation of a Novel Spiroketal Derivative: A Potent Human Telomerase Inhibitor with High in Vitro Anticancer Activity” (J Med Chem, 2016).
Values belong to the molecule of their own block, whether it stands above or below them. Activity calls are given as the source filed them. No cut-off for these calls is given here.

How the values were obtained:
[1] = Growth inhibition of human M14 cells at 250 nM after 48 hrs by cell titer 96 cell proliferation assay; format: functional; conditions: M14, 48 h, read-out: GI
In short: (§1)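 M14 cells seeded at 8×10^4 cells/mL in 96-well plates and left to adhere overnight. They were treated with 62.5, 125 or 250 nM compound or with DMSO control for up to 72 h. Dye was added for 4 h, followed by solubilization/stop solution, and absorbance was read at 570 nm, zeroed on medium-only wells. Inhibition is given as % versus control. Triplicates in three experiments.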

[2] = Growth inhibition of human M14 cells at 250 nM after 72 hrs by cell titer 96 cell proliferation assay; format: functional; conditions: M14, 72 h, read-out: GI; in short: as §1
[3] = Growth inhibition of human M14 cells at 250 nM after 24 hrs by cell titer 96 cell proliferation assay; format: functional; conditions: M14, 24 h, read-out: GI; in short: as §1
[4] = target: T1, Telomerase reverse transcriptase (Homo sapiens, UniProt O14746); test: Inhibition of telomerase activity in human MCF7 cells using biotin-labeled TeloTAGGG as primer preincubated for 48 hrs followed by primer addition measured after 30 mins by PCR-ELISA; format: cell-based
In short: (§2)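 Cells treated 48 h with 31.2–250 nM, then washed, lysed, and the supernatants stored at −80°C. Extracts were incubated 30 min with biotin-labeled primer for telomeric repeat extension. Products plus internal standard were PCR-amplified, hybridized to digoxigenin probes, captured on streptavidin plates, detected with peroxidase antibody, and read at 450 nm. Heat-inactivated extract (95°C, 10 min) served as negative control. Inhibition is % of untreated means; triplicate.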

[5] = target: T1, Telomerase reverse transcriptase; test: Inhibition of telomerase activity in human MCF7 cells using biotin-labeled TeloTAGGG as primer at 62.5 nM preincubated for 48 hrs followed by primer addition measured after 30 mins by PCR-ELISA; format: cell-based; in short: as §2
[6] = target: T1, Telomerase reverse transcriptase; test: Inhibition of telomerase activity in human M14 cells using biotin-labeled TeloTAGGG as primer at 31.2 nM preincubated for 48 hrs followed by primer addition measured after 30 mins by PCR-ELISA; format: cell-based; in short: as §2
[7] = target: T1, Telomerase reverse transcriptase; test: Inhibition of telomerase activity in human M14 cells using biotin-labeled TeloTAGGG as primer at 62.5 nM preincubated for 48 hrs followed by primer addition measured after 30 mins by PCR-ELISA; format: cell-based; in short: as §2
[8] = target: T1, Telomerase reverse transcriptase; test: Inhibition of telomerase activity in human HT-29 cells using biotin-labeled TeloTAGGG as primer preincubated for 48 hrs followed by primer addition measured after 30 mins by PCR-ELISA; format: cell-based; in short: as §2
[9] = target: T1, Telomerase reverse transcriptase; test: Inhibition of telomerase activity in human MCF7 cells using biotin-labeled TeloTAGGG as primer at 250 nM preincubated for 48 hrs followed by primer addition measured after 30 mins by PCR-ELISA; format: cell-based; in short: as §2
[10] = target: T1, Telomerase reverse transcriptase; test: Inhibition of telomerase activity in human HT-29 cells using biotin-labeled TeloTAGGG as primer at 250 nM preincubated for 48 hrs followed by primer addition measured after 30 mins by PCR-ELISA; format: cell-based; in short: as §2
[11] = target: T1, Telomerase reverse transcriptase; test: Inhibition of telomerase activity in human HT-29 cells using biotin-labeled TeloTAGGG as primer at 125 nM preincubated for 48 hrs followed by primer addition measured after 30 mins by PCR-ELISA; format: cell-based; in short: as §2
[12] = Growth inhibition of human H125 cells at 250 nM after 24 hrs by trypan blue dye exclusion assay; format: functional; conditions: NCI-H125, 24 h, read-out: GI
In short: (§3)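 Cells seeded at 5×10^4 cells/mL and left to adhere overnight. They were then exposed to 7.8–250 nM compound or to DMSO vehicle, 3 wells per treatment, at 37°C in 5% CO2 for 24, 48 or 72 h. Trypsinized cells were counted by hemocytometer, and viability was scored by trypan blue exclusion. Read-out is viable cell number, mean ± SE of triplicate wells, from a representative experiment of at least three.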

[13] = target: T1, Telomerase reverse transcriptase; test: Inhibition of telomerase activity in human H125 cells using biotin-labeled TeloTAGGG as primer at 250 nM preincubated for 48 hrs followed by primer addition measured after 30 mins by PCR-ELISA; format: cell-based; in short: as §2
[14] = target: T1, Telomerase reverse transcriptase; test: Inhibition of telomerase activity in human H125 cells using biotin-labeled TeloTAGGG as primer preincubated for 48 hrs followed by primer addition measured after 30 mins by PCR-ELISA; format: cell-based; in short: as §2
[15] = target: T1, Telomerase reverse transcriptase; test: Inhibition of telomerase activity in human HT-29 cells using biotin-labeled TeloTAGGG as primer at 62.5 nM preincubated for 48 hrs followed by primer addition measured after 30 mins by PCR-ELISA; format: cell-based; in short: as §2
[16] = target: T1, Telomerase reverse transcriptase; test: Inhibition of telomerase activity in human MCF7 cells using biotin-labeled TeloTAGGG as primer at 125 nM preincubated for 48 hrs followed by primer addition measured after 30 mins by PCR-ELISA; format: cell-based; in short: as §2
[17] = Growth inhibition of human M14 cells at 250 nM after 24 hrs by trypan blue dye exclusion assay; format: functional; conditions: M14, 24 h, read-out: GI; in short: as §3
[18] = Growth inhibition of human MCF7 cells at 250 nM after 24 hrs by trypan blue dye exclusion assay; format: functional; conditions: MCF7, 24 h, read-out: GI; in short: as §3
[19] = target: T1, Telomerase reverse transcriptase; test: Inhibition of telomerase activity in human H125 cells using biotin-labeled TeloTAGGG as primer at 31.2 nM preincubated for 48 hrs followed by primer addition measured after 30 mins by PCR-ELISA; format: cell-based; in short: as §2
[20] = Growth inhibition of human HT-29 cells at 250 nM after 24 hrs by trypan blue dye exclusion assay; format: functional; conditions: HT-29, 24 h, read-out: GI; in short: as §3
[21] = target: T1, Telomerase reverse transcriptase; test: Inhibition of telomerase activity in human H125 cells using biotin-labeled TeloTAGGG as primer at 62.5 nM preincubated for 48 hrs followed by primer addition measured after 30 mins by PCR-ELISA; format: cell-based; in short: as §2
[22] = target: T1, Telomerase reverse transcriptase; test: Inhibition of telomerase activity in human M14 cells using biotin-labeled TeloTAGGG as primer at 250 nM preincubated for 48 hrs followed by primer addition measured after 30 mins by PCR-ELISA; format: cell-based; in short: as §2
[23] = target: T1, Telomerase reverse transcriptase; test: Inhibition of telomerase activity in human M14 cells using biotin-labeled TeloTAGGG as primer at 125 nM preincubated for 48 hrs followed by primer addition measured after 30 mins by PCR-ELISA; format: cell-based; in short: as §2
[24] = Growth inhibition of human HL60 cells at 250 nM after 24 hrs by trypan blue dye exclusion assay; format: functional; conditions: HL-60, 24 h, read-out: GI; in short: as §3
[25] = target: T1, Telomerase reverse transcriptase; test: Inhibition of telomerase activity in human M14 cells using biotin-labeled TeloTAGGG as primer preincubated for 48 hrs followed by primer addition measured after 30 mins by PCR-ELISA; format: cell-based; in short: as §2
SH-SY5Y [26] = test: Induction of apoptosis in human SH-SY5Y cells assessed as increase in caspase 3/7 activation at 7.8 to 15.6 nM after 24 hrs by caspase-glo 3/7 luminescence assay; format: functional, cell-based
In short: (§4)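 SH-SY5Y cells seeded at 5×10^4 cells/mL and left to adhere overnight, then exposed to 7.8–31.2 nM for 24 h. Caspase-Glo 3/7 reagent, in a volume equal to the medium, was added for 1 h at 37°C. Luminescence from the cleaved aminoluciferin substrate was read and expressed relative to untreated control set at 1.0. DMSO-treated cells served as negative control. Triplicate wells.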

SH-SY5Y [27] = test: Induction of apoptosis in human SH-SY5Y cells assessed as increase in caspase 3/7 activation at 31.2 nM after 24 hrs by caspase-glo 3/7 luminescence assay relative to control; format: functional; in short: as §4
[28] = target: T1, Telomerase reverse transcriptase; test: Inhibition of telomerase activity in human H125 cells using biotin-labeled TeloTAGGG as primer at 125 nM preincubated for 48 hrs followed by primer addition measured after 30 mins by PCR-ELISA; format: cell-based; in short: as §2
[29] = Growth inhibition of human SH-SY5Y cells at 250 nM after 24 hrs by trypan blue dye exclusion assay; format: functional; conditions: read-out: GI; in short: as §3
[30] = target: T1, Telomerase reverse transcriptase; test: Inhibition of telomerase activity in human HT-29 cells using biotin-labeled TeloTAGGG as primer at 31.2 nM preincubated for 48 hrs followed by primer addition measured after 30 mins by PCR-ELISA; format: cell-based; in short: as §2
[31] = target: T1, Telomerase reverse transcriptase; test: Inhibition of telomerase activity in human MCF7 cells using biotin-labeled TeloTAGGG as primer at 31.2 nM preincubated for 48 hrs followed by primer addition measured after 30 mins by PCR-ELISA; format: cell-based; in short: as §2

T1 sequence (O14746 whole entry): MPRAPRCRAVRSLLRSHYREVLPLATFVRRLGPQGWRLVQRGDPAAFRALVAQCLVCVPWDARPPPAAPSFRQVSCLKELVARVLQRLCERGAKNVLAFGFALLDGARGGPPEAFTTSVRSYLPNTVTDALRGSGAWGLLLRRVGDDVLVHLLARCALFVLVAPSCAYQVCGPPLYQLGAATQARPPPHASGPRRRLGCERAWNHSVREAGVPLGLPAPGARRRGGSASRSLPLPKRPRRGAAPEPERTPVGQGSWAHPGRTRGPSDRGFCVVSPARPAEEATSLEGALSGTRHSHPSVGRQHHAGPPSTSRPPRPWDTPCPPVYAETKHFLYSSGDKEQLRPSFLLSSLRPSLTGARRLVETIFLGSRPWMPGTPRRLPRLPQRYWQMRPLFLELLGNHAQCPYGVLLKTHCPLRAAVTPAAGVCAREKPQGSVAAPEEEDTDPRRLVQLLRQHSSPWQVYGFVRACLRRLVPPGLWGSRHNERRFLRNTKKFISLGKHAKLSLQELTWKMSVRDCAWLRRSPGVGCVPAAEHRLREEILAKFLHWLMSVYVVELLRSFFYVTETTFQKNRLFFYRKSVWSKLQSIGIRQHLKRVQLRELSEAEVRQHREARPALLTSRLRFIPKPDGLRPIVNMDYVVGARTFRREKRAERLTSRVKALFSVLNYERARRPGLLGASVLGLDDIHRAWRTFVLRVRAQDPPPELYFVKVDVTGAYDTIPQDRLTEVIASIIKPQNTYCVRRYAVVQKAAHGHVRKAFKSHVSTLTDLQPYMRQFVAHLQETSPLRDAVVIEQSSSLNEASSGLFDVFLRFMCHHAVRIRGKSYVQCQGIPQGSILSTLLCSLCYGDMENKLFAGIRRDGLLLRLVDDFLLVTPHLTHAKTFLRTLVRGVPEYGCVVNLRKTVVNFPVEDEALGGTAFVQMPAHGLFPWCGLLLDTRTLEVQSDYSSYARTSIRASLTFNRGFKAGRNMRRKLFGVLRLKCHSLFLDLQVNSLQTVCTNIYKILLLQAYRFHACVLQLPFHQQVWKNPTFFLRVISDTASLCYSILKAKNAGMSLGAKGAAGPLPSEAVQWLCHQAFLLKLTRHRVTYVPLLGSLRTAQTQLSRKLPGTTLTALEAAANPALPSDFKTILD

SMILES: C[C@@H]1CCC[C@@]2(O[C@H](O)C=CC2=O)O1
inhibition of growth at 0.25 µM [1]: 58.1% | inhibition of growth at 0.25 µM [2]: 63.7% | inhibition of growth at 0.25 µM [3]: 36.7%

SMILES: C[C@H]1CCC[C@]2(O[C@@H](O)C=CC2=O)O1
inhibition of growth at 0.25 µM [1]: 64.4% | inhibition of growth at 0.25 µM [2]: 66.6% | inhibition of growth at 0.25 µM [3]: 40.4%

IC50 [4]: 0.0126 to 0.0852 µM | inhibition [4]: Dose-dependent effect | inhibition [5]: 37.5% | inhibition [6]: 62% | inhibition [7]: 63% | IC50 [8]: 0.0126 to 0.0852 µM | inhibition [8]: Dose-dependent effect | inhibition [9]: 78.6% | inhibition [10]: 73.4% | inhibition [11]: 69% | inhibition [13]: 75.7% | IC50 [14]: 0.0126 to 0.0852 µM | inhibition [14]: Dose-dependent effect | inhibition [15]: 53.5% | inhibition [16]: 67.9% | inhibition [19]: 13.6% | inhibition [21]: 48.7% | inhibition [22]: 82.6% | inhibition [23]: 74% | IC50 [25]: 0.0126 to 0.0852 µM | inhibition [25]: Dose-dependent effect | inhibition [28]: 67.6% | inhibition [30]: 24% | inhibition [31]: 0%
SMILES: CC1CCCC2(OC(O)C=CC2=O)O1 (mixture of isomers)
inhibition of growth at 0.25 µM [1]: 56.1% | inhibition of growth at 0.25 µM [12]: > 90% | inhibition of growth at 0.25 µM [2]: 61.4% | inhibition of growth at 0.25 µM [17]: > 90% | inhibition of growth at 0.25 µM [18]: > 90% | inhibition of growth at 0.25 µM [20]: > 90% | inhibition of growth at 0.25 µM [3]: 36.8% | inhibition of growth at 0.25 µM [24]: > 90% | Activity (SH-SY5Y [26]): Active | fold change (FC) (SH-SY5Y [27]): 8.2 | inhibition of growth at 0.25 µM [29]: > 90%
